# Source: PMC4137555 (Methods in enzymology, 2011)
# “And” between values parts separate entries of the source, which are not always exact repeats. Identical values can stand only once. Ends that are not written are not given here. Peptide text beside a SMILES is read from it. * marks the point of attachment. Dansyl = CN(C)c1cccc2c(S(=O)(=O)*)cccc12
# Legend:
# [1] = target: Tiam1 PDZ domain (wild-type) (Homo sapiens, UniProt Q13009); assay type: binding; conditions: for ΔGb (free energy of binding): calculated from the dissociation constant, error by error propagation, 25 °C; for Σ Singles: sum of the ΔΔGb of the two single-mutant peptides; for binding to the Tiam1 PDZ domain (in words): unpublished data of the authors; for ΔΔGb: ΔΔGb = ΔGb(Core) − ΔGb(peptide); for Kd: SD
# Sequence of Tiam1 PDZ domain (wild-type) (Q13009 841-930 limits assumed): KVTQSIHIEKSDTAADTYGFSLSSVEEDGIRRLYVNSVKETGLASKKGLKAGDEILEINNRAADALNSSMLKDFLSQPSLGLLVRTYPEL
# In short: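 His6-tagged Tiam1 PDZ domain expressed in E. coli BL21(DE3), purified by nickel-chelate and size-exclusion chromatography, tag removed with rTEV. N-terminally dansylated peptides (2 or 5 μM) in 20 mM PO4, 50 mM NaCl, 0.5 mM EDTA, pH 6.8, at 25 °C; PDZ added in 20–30 steps. Anisotropy read at λex 340/λem 555 nm and fit hyperbolically. Triplicate titrations, mean Kd ± standard deviation.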
# [2] = target: Model peptide; conditions: cited from earlier work
# [3] = target: T1, Tiam2 PDZ domain (Homo sapiens, UniProt Q8IVF5); assay: Peptide binding to the Tiam2 PDZ domain; conditions: unpublished data of the authors
# T1 sequence (Q8IVF5 890-976 limits assumed): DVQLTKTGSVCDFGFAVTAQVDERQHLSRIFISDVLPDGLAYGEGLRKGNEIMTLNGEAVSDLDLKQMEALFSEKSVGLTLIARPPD
# [4] = target: T2, KP-4E-Sdc1 peptide; assay: fluorescence anisotropy
# T2 chain: Dansyl-QEEYYA
Molecule,ΔGb (free energy of binding) [1],ΔΔGb [1],Kd [1],further results
C[C@H](NC(=O)[C@H](Cc1ccccc1)NC(=O)[C@H](Cc1ccc(O)cc1)NC(=O)[C@H](CCC(=O)O)NC(=O)[C@H](CCCCN)NC(=O)[C@H](CCC(N)=O)NC(=O)[C@H](CO)NC(=O)[C@H](CO)NS(=O)(=O)c1cccc2c(N(C)C)cccc12)C(=O)O [YP−1F–Caspr4] (Dansyl-SSQKEYFA-OH),-5.75 ± 0.01 kcal/mol,-0.40 ± 0.05 kcal/mol,60.1 ± 0.6 µM,–
Tiam1 PDZ (from UniProt Q13009),–,–,–,Kd [2]: 112 µM
"SSRKEYYACOOH [Model peptide, reference compound]",-5.38 ± 0.05 kcal/mol,–,–,–
CN(C)c1cccc2c(S(=O)(=O)N[C@@H](CCC(=O)O)C(=O)N[C@@H](CC(N)=O)C(=O)N[C@@H](CCC(N)=O)C(=O)N[C@@H](CCCCN)C(=O)N[C@@H](CCC(=O)O)C(=O)N[C@@H](Cc3ccc(O)cc3)C(=O)N[C@@H](Cc3ccccc3)C(=O)N[C@@H](Cc3ccccc3)C(=O)O)cccc12 [Caspr4] (Dansyl-ENQKEYFF-OH),-6.43 ± 0.02 kcal/mol,-1.09 ± 0.05 kcal/mol,19 ± 0.4 µM,"ΔΔΔGint (interaction energy, double-mutant cycle) ([1]; double-mutant cycle of evolved peptides: Core, two single mutants, double mutant): -0.51 kcal/mol and -0.51 ± 0.08 kcal/mol; Σ Singles [1]: -0.57 ± 0.09 kcal/mol; binding to the Tiam1 PDZ domain (in words) [1]: bound the Tiam1 PDZ domain; binding to the Tiam2 PDZ domain (in words) [3]: bound the PDZ domain tightly"
"NKDKEYYVCOOH [Neurexin1, reference compound]",–,–,–,binding to the Tiam2 PDZ domain (in words) [3]: bound the PDZ domain tightly
Tiam1 PDZ (protein) VTQSIHIEKSDTAADTYGFSLSSVEEDGIRRLYVNSVKETGLASKKGLKAGDEILEINNRAADALNSSML,–,–,–,Kd [4]: 40 µM

# Second part, led by results:
ΔGb (free energy of binding) [1],ΔΔGb [1],Kd [1],Molecule,further results
-6.23 ± 0.03 kcal/mol,-0.88 ± 0.06 kcal/mol,–,TKQEEFYACOOH [Syndecan1],Σ Singles [1]: -0.71 ± 0.11 kcal/mol; binding to the Tiam1 PDZ domain (in words) [1]: bound the Tiam1 PDZ domain
-5.99 ± 0.06 kcal/mol,-0.65 ± 0.07 kcal/mol,40 ± 2 µM,C[C@H](NC(=O)[C@H](Cc1ccc(O)cc1)NC(=O)[C@H](Cc1ccc(O)cc1)NC(=O)[C@H](CCC(=O)O)NC(=O)[C@H](CCC(=O)O)NC(=O)[C@H](CCC(N)=O)NC(=O)[C@H](CO)NC(=O)[C@H](CO)NS(=O)(=O)c1cccc2c(N(C)C)cccc12)C(=O)O [KP−4E–Sdc1] (Dansyl-SSQEEYYA-OH),–
-5.52 ± 0.06 kcal/mol,-0.17 ± 0.08 kcal/mol,89 ± 5 µM,CN(C)c1cccc2c(S(=O)(=O)N[C@@H](CO)C(=O)N[C@@H](CO)C(=O)N[C@@H](CCC(N)=O)C(=O)N[C@@H](CCCCN)C(=O)N[C@@H](CCC(=O)O)C(=O)N[C@@H](Cc3ccc(O)cc3)C(=O)N[C@@H](Cc3ccc(O)cc3)C(=O)N[C@@H](Cc3ccccc3)C(=O)O)cccc12 [AP0F–Caspr4] (Dansyl-SSQKEYYF-OH),–
-5.42 ± 0.07 kcal/mol,-0.07 ± 0.08 kcal/mol,106 ± 7 µM,C[C@H](NC(=O)[C@H](Cc1ccc(O)cc1)NC(=O)[C@H](Cc1ccccc1)NC(=O)[C@H](CCC(=O)O)NC(=O)[C@H](CCCCN)NC(=O)[C@H](CCC(N)=O)NC(=O)[C@H](CO)NC(=O)[C@H](CO)NS(=O)(=O)c1cccc2c(N(C)C)cccc12)C(=O)O [YP−2F–Sdc1] (Dansyl-SSQKEFYA-OH),–
